Data on 6 compounds can be found in ChEMBL document CHEMBL3875213, “Quinolines: Microwave-assisted synthesis and their antifungal, anticancer and radical scavenger properties” (Bioorg Med Chem, 2017).

≈ marks a conversion by molar mass, not a printed value. Calls of active or inactive are those of the source. The rule behind the calls is not given here. Some results are limits rather than exact numbers.

Type in all cases: functional
Experiment [1] is described as follows: Antifungal activity against Cryptococcus neoformans ATCC 32264 incubated for 48 hrs under dark condition by broth microdilution assay. The essentials:
(§1)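 Broth microdilution per CLSI M27-A3 in RPMI-1640. Inocula adjusted to 1-5 x 10^3 CFU/mL. Stocks in DMSO (≤1%), final 3.9-250.0 µg/mL. Incubated 48 h at 30 °C in a moist, dark chamber, read at OD 405. % inhibition computed from growth and sterility control wells, run in triplicate. MIC80/MIC50 taken from four-parameter logistic concentration-response curves; amphotericin B as positive control.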
For orientation: Broth dilution looks for growth in wells or tubes with falling amounts of substance.

Experiment [2] deals with Candida albicans. As to the kind of experiment: Antifungal activity against Candida albicans ATCC 10231 incubated for 48 hrs under dark condition by broth microdilution assay. Particulars: ATCC 10231, 48 h. The essentials: as §1
A short description of experiment [3]: Antioxidant activity assessed as fluorescent light-induced superoxide anion scavenging activity at 160 uM incubated for 10 mins by nitroblue tetrazolium dye based assay. The essentials: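 Superoxide generated photochemically in 50 mM phosphate buffer pH 7.8 with 13 mM L-methionine, 75 µM nitroblue tetrazolium, 100 µM EDTA and 2 µM riboflavin. Compound at 160 µM. 10 min at 25 °C under fluorescent light; dark controls. Read at 575 nm. Resveratrol as positive control; three independent experiments in triplicate.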

A short description of experiment [4]: Antioxidant activity assessed as DPPH radical scavenging activity at 160 uM incubated for 30 mins under dark condition. The essentials: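 Compound at 160 µM incubated with 100 µM DPPH in ethanolic medium, stirred in the dark for 30 min, read at 517 nm. Resveratrol as positive control. Three independent experiments, each in triplicate.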
(In general: The DPPH test is a chemical assay of radical scavenging.)

Experiment [5] in a line: Antioxidant activity assessed as DPPH radical scavenging activity incubated for 30 mins under dark condition. The essentials:
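DPPH (100 µM) in ethanolic medium, stirred 30 min in the dark, absorbance at 517 nm. Compound varied from 0 to 160 µg/mL to find the concentration scavenging 50% of radicals. Three independent experiments, each in triplicate.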

Experiment [6] can be described thus: Antioxidant activity assessed as fluorescent light-induced superoxide anion scavenging activity incubated for 10 mins by nitroblue tetrazolium dye based assay. Put shortly:
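Riboflavin/light superoxide system: 50 mM phosphate pH 7.8, 13 mM L-methionine, 75 µM NBT, 100 µM EDTA, 2 µM riboflavin, compound 0-200 µg/mL. Fluorescent light for 10 min at 25 °C, dark controls, scavenging measured at 575 nm. Resveratrol as reference.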

Experiment [7] concerns Candida albicans. Nature of the experiment: Growth inhibition of Candida albicans ATCC 10231 at 62.5 ug/ml incubated for 48 hrs under dark condition by broth microdilution assay relative to amphotericin B. Particulars: ATCC 10231, 48 h, read-out: GI. The essentials: (§2)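 Yeast broth microdilution (CLSI M27-A3), RPMI-1640, inoculum 1-5 x 10^3 CFU/mL, DMSO ≤1%, 48 h at 30 °C in a moist, dark chamber. […]. Triplicate; amphotericin B as positive control.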

Experiment [8] deals with Candida albicans. Nature of the experiment: Growth inhibition of Candida albicans ATCC 10231 at 250 ug/ml incubated for 48 hrs under dark condition by broth microdilution assay relative to amphotericin B. Particulars: ATCC 10231, 48 h, read-out: GI. The essentials:
as §2

The subject of experiment [9] is Candida albicans. As to the kind of experiment: Growth inhibition of Candida albicans ATCC 10231 at 31.25 ug/ml incubated for 48 hrs under dark condition by broth microdilution assay relative to amphotericin B. Particulars: ATCC 10231, 48 h, read-out: GI. Put shortly: as §2
The subject of experiment [10] is Candida albicans. Nature of the experiment: Growth inhibition of Candida albicans ATCC 10231 at 15.62 ug/ml incubated for 48 hrs under dark condition by broth microdilution assay relative to amphotericin B. The note with it: ATCC 10231, 48 h, read-out: GI. Put shortly:
as §2

The test system of experiment [11] is Candida albicans. Nature of the experiment: Growth inhibition of Candida albicans ATCC 10231 at 7.81 ug/ml incubated for 48 hrs under dark condition by broth microdilution assay relative to amphotericin B. The note with it: ATCC 10231, 48 h, read-out: GI. Put shortly: as §2
The test system of experiment [12] is Candida albicans. Nature of the experiment: Growth inhibition of Candida albicans ATCC 10231 at 3.9 ug/ml incubated for 48 hrs under dark condition by broth microdilution assay relative to amphotericin B. The note with it: ATCC 10231, 48 h, read-out: GI. The essentials:
as §2

Experiment [13] deals with Candida albicans. As to the kind of experiment: Growth inhibition of Candida albicans ATCC 10231 at 125 ug/ml incubated for 48 hrs under dark condition by broth microdilution assay relative to amphotericin B. The note with it: ATCC 10231, 48 h, read-out: GI. Put shortly:
as §2

Broadly, the MIC50 is the lowest concentration that inhibits either 50% of growth or 50% of the strains tested, depending on the study. A lower MIC50 goes with greater potency. As usually defined, the MIC80 is an inhibitory concentration at the 80% level, which refers to growth in some studies and to a panel of isolates in others. A lower MIC80 goes with greater potency. With `C[C@@H]1[C@H](O)[C@@H](C)/C=C/C=C/C=C/C=C/C=C/C=C/C=C/[C@H](O[C@@H]2O[C@H](C)[C@@H](O)[C@H](N)[C@@H]2O)C[C@@H]2O[C@](O)(C[C@@H](O)C[C@@H](O)[C@H](O)CC[C@@H](O)C[C@@H](O)CC(=O)O[C@H]1C)C[C@H](O)[C@H]2C(=O)O` [AMPHOTERICIN B], the MIC50 in experiment [1] was 0.12 µg/mL (≈ 0.13 µM); against Candida albicans [2], 0.06 µg/mL (≈ 0.0649 µM). Besides, the figures for the MIC80 (in experiment [1]; against Candida albicans [2]) were 0.25 µg/mL (≈ 0.271 µM) and 0.12 µg/mL (≈ 0.13 µM), respectively.

Turning to `Oc1ccc(/C=C/c2cc(O)cc(O)c2)cc1`, the outcome in experiment [3] and in experiment [4] was Active. Further, the SC50 was 8.2 µM in [5] and 255 µM in [6].

On to `FC(F)(F)c1ccc2nc(-c3ccccc3)cc(-c3ccccc3)c2c1`, for which the inhibition of growth at 62.5 µg/mL in the experiment with Candida albicans [7] amounted to 8.77%. Besides, the inhibition of growth at 250 µg/mL in the experiment on Candida albicans [8] came out at 20.1%. The inhibition of growth at 31.25 µg/mL in the experiment on Candida albicans [9] was determined as 7.83%. Besides, in the experiment with Candida albicans [10], the inhibition of growth at 15.62 µg/mL was found to be 3.65%. Besides, the inhibition of growth at 7.81 µg/mL in the experiment with Candida albicans [11] was 2.81%. For the same compound, in the experiment on Candida albicans [12], the inhibition of growth at 3.9 µg/mL was determined as 0%. Also, the inhibition of growth at 125 µg/mL with Candida albicans [13] is 14%. The Activity in experiment [4] was in the range of 45 to 55%. The results for the MIC50 (in [1]; with Candida albicans [2]) were 250 µg/mL (≈ 716 µM) and more than 250 µg/mL, respectively. Besides, the MIC80 in experiment [1] is 250 µg/mL (≈ 716 µM); in the experiment with Candida albicans [2], more than 250 µg/mL. Moreover, the SC50 in experiment [5] was 261 µM; in experiment [6], more than 250 µM.

As for `Fc1ccc2nc(-c3ccccc3)cc(-c3ccccc3)c2c1`, the inhibition of growth at 62.5 µg/mL in the experiment on Candida albicans [7] is 18.4%. Moreover, in the experiment with Candida albicans [8], the inhibition of growth at 250 µg/mL turned out to be 67.5%. For the same compound, the inhibition of growth at 31.25 µg/mL in the experiment on Candida albicans [9] stood at 11.8%. Besides, the inhibition of growth at 15.62 µg/mL in the experiment with Candida albicans [10] worked out at 4.27%. In the experiment with Candida albicans [11], the inhibition of growth at 7.81 µg/mL turned out to be 2.01%. In the experiment with Candida albicans [12], the inhibition of growth at 3.9 µg/mL worked out at 0%. The inhibition of growth at 125 µg/mL in the experiment with Candida albicans [13] worked out at 34.2%. Further, in experiment [3], the Activity was less than 10%. In [1], this compound came in with an MIC50 of more than 250 µg/mL and an MIC80 of more than 250 µg/mL. In the experiment with Candida albicans [2], this compound had an MIC50 of 250 µg/mL (≈ 835 µM) and an MIC80 of more than 250 µg/mL.

As for `COc1ccc(-c2cc(-c3ccccc3)c3cc(Br)ccc3n2)cc1`, in the experiment with Candida albicans [7], the inhibition of growth at 62.5 µg/mL was determined as 4.57%. The inhibition of growth at 250 µg/mL in the experiment with Candida albicans [8] came out at 10.6%. For the same compound, in the experiment on Candida albicans [9], the inhibition of growth at 31.25 µg/mL came to 4.5%. Besides, the inhibition of growth at 15.62 µg/mL in the experiment on Candida albicans [10] was 4.06%. Moreover, the inhibition of growth at 7.81 µg/mL with Candida albicans [11] is 0%. The inhibition of growth at 3.9 µg/mL in the experiment on Candida albicans [12] was determined as 0%. For the same compound, in the experiment on Candida albicans [13], the inhibition of growth at 125 µg/mL was 8.32%. The outcome in experiment [3] was Active. Moreover, the MIC50 (in [1]; against Candida albicans [2]) was more than 250 µg/mL in each case. Further, the MIC80 (in [1]; in the experiment on Candida albicans [2]) was more than 250 µg/mL each time.

In the case of `COc1cc2nc(-c3ccccc3)cc(-c3ccccc3)c2c(OC)c1OC`, the inhibition of growth at 62.5 µg/mL with Candida albicans [7] worked out at 20.7%. The inhibition of growth at 250 µg/mL with Candida albicans [8] was 100%. Also, the inhibition of growth at 31.25 µg/mL in the experiment on Candida albicans [9] came to 8.13%. In addition, the inhibition of growth at 15.62 µg/mL in the experiment with Candida albicans [10] is 6.76%. In addition, in the experiment on Candida albicans [11], the inhibition of growth at 7.81 µg/mL worked out at 6.81%. The inhibition of growth at 3.9 µg/mL with Candida albicans [12] came out at 0%. Moreover, in the experiment on Candida albicans [13], the inhibition of growth at 125 µg/mL amounted to 86.7%. The outcome in [3] was Active. The Activity in experiment [4] is 70 to 85%. Besides, the MIC50 came to 7.8 µg/mL (≈ 21 µM) in experiment [1] and 125 µg/mL (≈ 337 µM) in the experiment on Candida albicans [2]. In addition, the MIC80 stood at 15.6 µg/mL (≈ 42 µM) in experiment [1] and 125 µg/mL (≈ 337 µM) with Candida albicans [2]. Also, the SC50 is 18.9 µM in experiment [5] and more than 250 µM in experiment [6].
